Experimental findings from the array DNA melting data of Ke et al. (doi:10.1101/2024.01.08.574731) are described below.

Data set [1] in a line: folding enthalpy; higher = less favourable; fluorescence melt of hairpins on a sequencing array, two-state fit. The conditions noted are these: sodium 0.088 M. Summed up: (§1)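 Folding enthalpy and melting temperature were estimated with bootstrapped two-state fits and combined across four replicates by inverse-variance weighting, with fitted temperatures raised by 9.35 °C to match UV melts. The data were Cy3 fluorescence of library hairpins, with annealed Cy3 and quencher oligos, on a sequenced MiSeq flow cell in 50 mM Na-HEPES pH 8.0, 25 mM NaCl, imaged in 2.5 °C steps up to 60 °C and normalised to pre-quench Cy3 and control constructs.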

The nature of data set [2]: melting temperature; fluorescence melt of hairpins on a sequencing array, two-state fit, raised by 9.35 °C to match UV melts. The conditions noted are these: sodium 0.088 M. Put shortly: as §1

GATCAATCAGTTGATC ((((((....)))))): in data set [1], the folding enthalpy was -29.6 kcal/mol. Besides, the Tm in data set [2] amounted to 44.4 °C.
The matching figures for GCTATAGGAAACCATAGC (((((.(....).))))): -29.8 kcal/mol and 35.6 °C.
In the case of GATATCGGAAACGATATC (((((((....))))))), the folding enthalpy in data set [1] is -42.4 kcal/mol. Besides, the Tm in data set [2] came out at 56.7 °C.
GCGTATCGACGC ((((....)))): the folding enthalpy in data set [1] is -18.9 kcal/mol. Besides, the Tm in data set [2] stood at 52.6 °C.
In the case of GACTGTGGAAACGCAGTC (((((.(....).))))), the folding enthalpy in data set [1] was -31.7 kcal/mol. The Tm in data set [2] came to 51.9 °C.
The matching figures for GATCAGGCGTCTGATC ((((((....)))))): -39.3 kcal/mol and 51 °C.
As to GACAACCGAAAGGTAGTC (((.(((....))).))), the folding enthalpy in data set [1] was -33 kcal/mol. Further, the Tm in data set [2] amounted to 51.3 °C.
Taken in the same sequence, the figures for GCACGATCGAAAGATTGC (((..(((....)))))) were -18.7 kcal/mol and 31.7 °C.
With GTATTGGCGAAAGCCTAC (((..(((....)))))), the folding enthalpy in data set [1] was -3.67 kcal/mol. In addition, the Tm in data set [2] came out at 41.5 °C.
In the case of GGCATAGGAAACTATGTC (.(((((....))))).), the folding enthalpy in data set [1] was -35 kcal/mol. Moreover, the Tm in data set [2] was determined as 45.7 °C.
The matching figures for GCTCACGAAAGTGTGAGC ((((((....)))..))): -34 kcal/mol and 55.8 °C.
As for GTAGACGAAAGTCTCTAC ((((((....)))..))), in data set [1], the folding enthalpy is -11.6 kcal/mol. Moreover, the Tm in data set [2] came out at 34.9 °C.
As to GCGGTAGTCCGC ((((....)))), in data set [1], the folding enthalpy is -21.9 kcal/mol. In data set [2], the Tm stood at 58.8 °C.
Consider GGTGGAGGAAACTTCGCC ((.(.((....)).).)), for which the folding enthalpy in data set [1] was -28.2 kcal/mol. The Tm in data set [2] was 37.7 °C.
With GTCTCGGAAACGAGAC ((((((....)))))), in data set [1], the folding enthalpy is -44.5 kcal/mol. Moreover, the Tm in data set [2] is 64.8 °C.
As to GCGACCGAAAGGTGGCGC ((((((....)))..))), the folding enthalpy in data set [1] is -31.5 kcal/mol. The Tm in data set [2] came to 66.9 °C.
Turning to GTTGCTCGAAAGAGAAC (((.(((....)))))), in data set [1], the folding enthalpy was -20.2 kcal/mol. Besides, in data set [2], the Tm worked out at 34.4 °C.
Turning to GATCGGGGATCCGATC ((((((....)))))), the folding enthalpy in data set [1] was -40.7 kcal/mol. Further, the Tm in data set [2] amounted to 62.8 °C.
In the case of GATCCTGAAAGGATC ((((((...)))))), in data set [1], the folding enthalpy was -38.7 kcal/mol. The Tm in data set [2] came to 65.9 °C.
The matching figures for GTTCCCGGAAACGGGAGC (.(((((....))))).): -26 kcal/mol and 54.2 °C.
The matching figures for GGCGCGCCGAAAGGCGCC (((..(((....)))))): -4.97 kcal/mol and 44.5 °C.
For GCTCGGCGAAAGCCAAGC (((.(((....))).))), the folding enthalpy in data set [1] is -35.8 kcal/mol. In addition, in data set [2], the Tm was 52.4 °C.
With GACTACGCGAAAGCGGTC (((..(((....)))))), in data set [1], the folding enthalpy was -15.1 kcal/mol. Further, the Tm in data set [2] was 38 °C.
With GCTTTCGGAAACAAAAGC (((((.(....).))))), in data set [1], the folding enthalpy is -23.9 kcal/mol. Moreover, in data set [2], the Tm turned out to be 35.5 °C.
Taken in the same sequence, the figures for GCCCGGCGAAAGCTCGGC (((..((....))..))) were -16.4 kcal/mol and 52.7 °C.
Regarding GATCGTCTAACGATC ((((((...)))))), the folding enthalpy in data set [1] was -38.7 kcal/mol. In addition, the Tm in data set [2] was 55.6 °C.
For GATCCTTATAAGGATC ((((((....)))))), the folding enthalpy in data set [1] was -36 kcal/mol. Besides, the Tm in data set [2] came to 53.9 °C.
GAGTACGCGAAAGCGCTC (((..(((....)))))): the folding enthalpy in data set [1] is -10 kcal/mol. The Tm in data set [2] stood at 34.6 °C.
GTGTTGGGAAACCAACGC (.(((((....))))).): in data set [1], the folding enthalpy was -32.8 kcal/mol. Further, in data set [2], the Tm stood at 54.2 °C.
On to GATCCGGTGACGGATC ((((((....)))))), for which the folding enthalpy in data set [1] was -38.9 kcal/mol. The Tm in data set [2] was determined as 67.3 °C.
For the sequence GACAGAGCGAAAGCTGTC (((..(((....)))))), the folding enthalpy in data set [1] is -18.3 kcal/mol. The Tm in data set [2] was 46.7 °C.
Consider GATCGGGGAAACTCGATC (((((.(....).))))), for which the folding enthalpy in data set [1] is -33.1 kcal/mol. Moreover, the Tm in data set [2] came to 51.2 °C.
For GACCGTGGAAACATGGTC ((((.((....)).)))), the folding enthalpy in data set [1] was -43.2 kcal/mol. Besides, the Tm in data set [2] was found to be 54.2 °C.
As for GCCTTCACGAAAGTGGGC (((..(((....)))))), the folding enthalpy in data set [1] is -18.6 kcal/mol. For the same sequence, the Tm in data set [2] was 46.6 °C.
Taken in the same sequence, the figures for GTTTCTCCGAAAGGAAAC (((..(((....)))))) were -14.8 kcal/mol and 33 °C.
Consider GACAGGGGAAACCCCGTC (((.(((....))).))), for which the folding enthalpy in data set [1] is -24.6 kcal/mol. In addition, the Tm in data set [2] was determined as 50.3 °C.
In the case of GTTCCGCGAAAGCGAAAC (((.(((....))).))), in data set [1], the folding enthalpy was -23.6 kcal/mol. Besides, in data set [2], the Tm stood at 53.9 °C.
